Two compounds from ChEMBL document CHEMBL4673214, “Synthesis and antibacterial bioactivities of cationic deacetyl linezolid amphiphiles” (Eur J Med Chem, 2018) can be followed below.

The subject of data set [1] is Enterobacteriaceae. The data set is described as follows: Antibacterial activity against NDM1 producing carbapenem-resistant Enterobacteriaceae clinical isolate 3 assessed as reduction in bacterial growth incubated for 16 to 20 hrs by CLSI-based broth microdilution method. It is filed as functional. As to conditions: time 16-20 hrs. In outline:
(§1)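 Clinical isolates tested by broth microdilution in cation-adjusted Mueller-Hinton broth. Cultures grown 4-6 h (~10^8 CFU/mL) were diluted to ~10^6 CFU/mL and mixed 1:1 with compound serial dilutions made from 256 down to 0.5 µg/mL (pre-mixing). Plates held at 37 °C for 16-20 h, then read for growth. Each concentration run in duplicate, whole experiment at least twice.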
(Dilution methods test growth across graded concentrations, often in twofold steps.)

Data set [2] concerns Enterobacteriaceae. The data set is described as follows: Antibacterial activity against NDM1 producing carbapenem-resistant Enterobacteriaceae clinical isolate 5 assessed as reduction in bacterial growth incubated for 16 to 20 hrs by CLSI-based broth microdilution method. It is filed as functional. As to conditions: time 16-20 hrs. In outline:
as §1

Data set [3] deals with Staphylococcus aureus. Kind of data set: Antibacterial activity against methicillin-resistant Staphylococcus aureus clinical isolate 3 assessed as reduction in bacterial growth incubated for 16 to 20 hrs by CLSI-based broth microdilution method. It is filed as functional. As to conditions: time 16-20 hrs. In outline:
as §1

Data set [4] deals with Staphylococcus aureus. Kind of data set: Antibacterial activity against methicillin-resistant Staphylococcus aureus clinical isolate 6 assessed as reduction in bacterial growth incubated for 16 to 20 hrs by CLSI-based broth microdilution method. The following applies: time 16-20 hrs. It is filed as functional. The method, boiled down:
as §1

The subject of data set [5] is Staphylococcus aureus. Kind of data set: Antibacterial activity against Staphylococcus aureus ATCC 29213 assessed as reduction in bacterial growth incubated for 16 to 20 hrs by CLSI-based broth microdilution method. It is filed as functional. As to conditions: time 16-20 hrs. In outline:
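Broth microdilution following CLSI, in cation-adjusted Mueller-Hinton broth. Inoculum from a 4-6 h culture (~10^8 CFU/mL), diluted to ~10^6 CFU/mL. Water stocks were serially diluted in MHB (256 to 0.5 µg/mL) and mixed 1:1 with the inoculum. Plates ran 16-20 h at 37 °C. MIC was read visually. Each concentration was tested in duplicate, and the experiment was repeated at least twice.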

The subject of a further data set is Klebsiella pneumoniae. Kind of data set: Antibacterial activity against carbapenem-resistant Klebsiella pneumoniae clinical isolate 9 assessed as reduction in bacterial growth incubated for 16 to 20 hrs by CLSI-based broth microdilution method. It is filed as functional. The following applies: time 16-20 hrs. The method, boiled down: as §1
Another data set relates to Cell membrane. The data set is described as follows: Induction of outer membrane permeabilization in Escherichia coli ATCC 25922 at 20 ug/ml measured for 12 mins by NPN dye based fluorescence assay. The following applies: dose 20.0 µg/ml. In outline:
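Mid-log E. coli in HEPES/glucose/KCl at ~10^8 CFU/mL was preincubated 40 min with N-phenylnaphthylamine (10 µM stock). Fluorescence (ex 350/em 420 nm) was read for an 8 min baseline, then every 2 min for 12 min after compound at 20 µg/mL final. Water served as control.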

Data set [6] relates to Staphylococcus aureus. The data set is described as follows: Antibacterial activity against methicillin-resistant Staphylococcus aureus clinical isolate 10 assessed as reduction in bacterial growth incubated for 16 to 20 hrs by CLSI-based broth microdilution method. It is filed as functional. As to conditions: time 16-20 hrs. The method, boiled down: as §1
The subject of data set [7] is Enterobacteriaceae. The data set is described as follows: Antibacterial activity against NDM1 producing carbapenem-resistant Enterobacteriaceae clinical isolate 8 assessed as reduction in bacterial growth incubated for 16 to 20 hrs by CLSI-based broth microdilution method. It is filed as functional. As to conditions: time 16-20 hrs. The method, boiled down: as §1

In data set [8] the test system is Enterobacteriaceae. Kind of data set: Antibacterial activity against NDM1 producing carbapenem-resistant Enterobacteriaceae clinical isolate 4 assessed as reduction in bacterial growth incubated for 16 to 20 hrs by CLSI-based broth microdilution method. It is filed as functional. As to conditions: time 16-20 hrs. The method, boiled down: as §1
Data set [9] has as its system Staphylococcus aureus. Kind of data set: Antibacterial activity against Staphylococcus aureus ATCC 29213 assessed as reduction in bacterial growth compound preincubated with 50% sheep plasma for 6 hrs followed by incubation for 20 to 24 hrs by agar plate method. It is filed as functional. The following applies: time 20-24 hrs. The method, boiled down: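 Sheep plasma came from centrifuged defibrinated blood. Compound at 512 µg/mL in 50% water/50% plasma was preincubated at 37 °C for 0, 3 or 6 h, then serially diluted (256 to 4 µg/mL). Dilutions were mixed 1:3 with S. aureus suspension (10^5 CFU/mL) and incubated 20-24 h at 37 °C. MBC was taken as no colonies after 20 µL was plated on agar.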

Data set [10] relates to Staphylococcus aureus. Kind of data set: Antibiofilm activity against 24 hrs preformed biofilm of Staphylococcus aureus ATCC 29213 assessed as biofilm viability at 64 ug/ml incubated for 24 hrs by crystal violet staining analysis (reference value: 18.9 1og10CFU). The following applies: dose 64 µg/ml. It is filed as functional.
Data set [11] relates to Escherichia coli. Kind of data set: Antibiofilm activity against 72 hrs preformed biofilm of Escherichia coli ATCC 25922 assessed as biofilm viability at 64 ug/ml incubated for 24 hrs by […] (reference value: 16.1 log10CFU). The following applies: dose 64 µg/ml. It is filed as functional. The method, boiled down:
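E. coli from mid-log phase was diluted to ~10^5 CFU/mL in M9 medium with 0.02% casamino acids and 0.5% glycerol and formed biofilm without shaking for 72 h. Wells were PBS-washed, then treated with 2-128 µg/mL for 24 h at 37 °C; medium-only wells served as control. Cells were released with trypsin-EDTA and plated as tenfold dilutions. Viability was given as log10 CFU/well.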

Data set [12] has as its system Escherichia coli. The data set is described as follows: Bactericidal activity against early exponential phase of Escherichia coli ATCC 25922 at 4X MIC measured after 2 to 6 hrs hrs by time-kill kinetic assay. It is filed as functional, organism-based. The following applies: time 2-6 hrs. In outline: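 An overnight culture was diluted 1:10,000 in MHB and shaken at 225 rpm and 37 °C for 2 h (early exponential phase), then exposed to compound. Samples taken at intervals were centrifuged, resuspended in PBS, plated as tenfold dilutions on MHA and incubated overnight at 37 °C. CFU/mL were counted. Biological replicates were run.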

Data set [13] is described as follows: Solubility of the compound in water at room temperature. It is filed as physicochemical. As to conditions: buffer.
Data set [14] relates to Staphylococcus aureus. Kind of data set: Antibiofilm activity against 24 hrs preformed biofilm of Staphylococcus aureus ATCC 29213 assessed as biofilm viability at 2 ug/ml incubated for 24 hrs by crystal violet staining analysis (reference value: 18.9 1og10CFU). It is filed as functional. As to conditions: dose 2 µg/ml.
In data set [15] the test system is Staphylococcus aureus. Kind of data set: Antibacterial activity against methicillin-resistant Staphylococcus aureus assessed as reduction in bacterial growth following incubation in 50% MHB medium and 50% blood and meaured after incubation with compound for 20 to 24 hrs by agar plate method. It is filed as functional. As to conditions: time 20-24 hrs. In outline:
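Sheep plasma obtained by centrifuging defibrinated blood at 3500 rpm for 10 min; serum isolated in serum tubes. MRSA at 10^5 CFU/mL in 50% MHB plus 50% serum, plasma or blood, or in MHB alone. Compound dilutions (512 to 4 µg/mL, pre-mixing) added 50 µL to 150 µL bacteria, 37 °C for 20-24 h. Then 20 µL plated on MHA, 37 °C 20-24 h; MBC taken as no colonies. Two repeats.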

For a further data set, the system named is HeLa. Kind of data set: Cytotoxicity against human HeLa cells assessed as cell morphology at 1 to 4 ug/mL incubated for 24 hrs by optical microscopy. It is filed as cell-based. The following applies: dose 1-4 µg/ml. In outline:
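HeLa cells were kept in DMEM with 10% FBS at 37 °C and 5% CO2. Cells were seeded in 12-well plates, allowed to adhere overnight and exposed to 1, 2 or 4 µg/mL for 24 h. Untreated wells were the negative control and 0.1% Triton X-100 the positive control. After a PBS wash, morphology was imaged by inverted microscopy with a 10× objective. Three repeats.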

Data set [16] has as its system Escherichia coli. The data set is described as follows: Resistance ratio of compound MIC for Escherichia coli ATCC 25922 after 20 passages to compound MIC for Escherichia coli ATCC 25922 after 16 to 20 hrs by CLSI-based broth microdilution method. It is filed as functional. In outline:
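Serial passaging: after each 24 h MIC assay, cells grown at 1/2 MIC were transferred and the MIC assayed again, for 20 passages. Done with S. aureus, E. coli and MRSA. MIC plotted against days of passage. Experiment repeated twice.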

SMILES strings stand for the structures. Converted amounts (≈) assume the structure as drawn. The source made the active and inactive calls. The calls are words filed in the database; no cut-off is given here. Bounds are passed on as bounds.

`C[C@@H](O)[C@H]1C(=O)N2C(C(=O)O)=C(S[C@@H]3CN[C@H](C(=O)N(C)C)C3)[C@H](C)[C@H]12` [MEROPENEM]: the minimal inhibitory concentration (MIC) is 64 µg/mL (≈ 167 µM) in the data set on Enterobacteriaceae [1]; 8 µg/mL (≈ 20.9 µM) with Enterobacteriaceae [2]; 32 µg/mL (≈ 83.4 µM) with Staphylococcus aureus [3]; 32 µg/mL (≈ 83.4 µM) with Staphylococcus aureus [4]; 0.125 µg/mL (≈ 0.326 µM) in the data set with Staphylococcus aureus [5]; above 64 µg/mL in the data set with Klebsiella pneumoniae. The MIC in the data set with Staphylococcus aureus [6] is 32 µg/mL (≈ 83.4 µM); in the data set with Enterobacteriaceae [7], above 64 µg/mL; in the data set on Enterobacteriaceae [8] it was 64 µg/mL (≈ 167 µM). Moreover, the result in the data set on Cell membrane was inactive.
With `CCCCCCCCCCCN(C[C@H]1CN(c2ccc(N3CCOCC3)c(F)c2)C(=O)O1)C(=O)[C@@H](N)CCCCN.Cl.Cl`, the MIC with Enterobacteriaceae [1] was determined as 16 µg/mL; in the data set with Enterobacteriaceae [2] it was 8 µg/mL; in the data set on Staphylococcus aureus [3] it was 2 µg/mL; in the data set on Staphylococcus aureus [4], 2 µg/mL; in the data set on Staphylococcus aureus [5], 2 µg/mL; in the data set on Klebsiella pneumoniae, 16 µg/mL. The MIC in the data set on Staphylococcus aureus [6] came to 4 µg/mL; in the data set with Enterobacteriaceae [7], 16 µg/mL; in the data set with Enterobacteriaceae [8] it was 16 µg/mL. Besides, the results for the MBC with Staphylococcus aureus [9] and in the data set with Staphylococcus aureus [15] were 64 µg/mL and above 128 µg/mL, respectively. For the same compound, the Activity in the data set with Staphylococcus aureus [10] was 5.9 log10CFU; with Escherichia coli [11], 6 log10CFU; in the data set on Staphylococcus aureus [14], 13.9 log10CFU; in the data set on HeLa, “Non-Toxic”. Further, in the data set on Escherichia coli [12], the result was Active. The solubility result in [13] is listed as “Soluble”. For the same compound, the outcome in the data set with Cell membrane was inactive. In the data set with Escherichia coli [16], the Ratio was found to be 2.

As a reminder, the MIC is the lowest concentration found to suppress growth. Usually MBC stands for the lowest tested concentration that kills the bacteria rather than only halting them.
